This note sets out measurements from the array DNA melting data of Ke et al. (doi:10.1101/2024.01.08.574731).

Series [1] is described as follows: folding enthalpy; higher = less favourable; fluorescence melt of hairpins on a sequencing array, two-state fit. As to conditions: sodium 0.088 M. The essentials:
(§1)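 Hairpins were imaged by Cy3 fluorescence on a sequenced MiSeq flow cell with annealed Cy3 and quencher oligos, in 50 mM Na-HEPES pH 8.0, 25 mM NaCl, in 2.5 °C steps up to 60 °C. Bootstrapped two-state fits of normalised signals gave melting temperature and folding enthalpy. Four replicates were combined by inverse variance, and fitted temperatures were raised by 9.35 °C to match UV melts.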

Series [2] is described as follows: melting temperature; fluorescence melt of hairpins on a sequencing array, two-state fit, raised by 9.35 °C to match UV melts. As to conditions: sodium 0.088 M. The essentials: as §1

GTACTCGAAAGAGACTAC ((((((....)))..))): the folding enthalpy in series [1] is -14.5 kcal/mol. For the same sequence, in series [2], the Tm was found to be 33.6 °C.
For GTACTCGAAAGAGCATAC ((((((....)))..))) the same measures were -10.9 kcal/mol and 23.5 °C.
On the same counts, the results for GTACTCGAAAGAGCTTAC ((((((....)))..))) are -11.4 kcal/mol and 27.6 °C.
With GTACTCGAAAGAGTATAC ((((((....)))..))), the folding enthalpy in series [1] is -13.3 kcal/mol. The Tm in series [2] turned out to be 39.3 °C.
On the same counts, the results for GTACTCGAAAGAGTGTAC ((((((....)))..))) are -12.6 kcal/mol and 35.9 °C.
For GTACTCGAAAGAGTTAC ((((((....))).))) the same measures were -14.8 kcal/mol and 38.9 °C.
On the same counts, the results for GTACTCGGAAACAAGTAC (((((.(....).))))) are -23.4 kcal/mol and 32.5 °C.
Consider GTACTCGGAAACGAATAC (((.(((....))).))), for which the folding enthalpy in series [1] was -17.8 kcal/mol. In addition, the Tm in series [2] turned out to be 33.5 °C.
For GTACTGCGAAAGCATAC (((.(((....)))))) the same measures were -12 kcal/mol and 36.6 °C.
On the same counts, the results for GTACTGGGAAACTGGTAC ((((..(....)..)))) are -24.5 kcal/mol and 36.5 °C.
On the same counts, the results for GTACTGTCGAAAGACTAC (((..(((....)))))) are -10.3 kcal/mol and 26.4 °C.
For the sequence GTACTTACGAAAGTATAC (((..(((....)))))), in series [1], the folding enthalpy is -6.58 kcal/mol. Moreover, the Tm in series [2] amounted to 16.2 °C.
On the same counts, the results for GTACTTGGAAACAAGTGC (.(((((....))))).) are -21.1 kcal/mol and 47.4 °C.
On the same counts, the results for GTACTTGGAAACGAGTAC (((((.(....).))))) are -33.6 kcal/mol and 44.2 °C.
For GTAGACGAAAGTCCTTAC ((((((....)))..))) the same measures were -12.1 kcal/mol and 30.7 °C.
Turning to GTAGACGAAAGTCGTTAC ((((((....)))..))), in series [1], the folding enthalpy was -11 kcal/mol. In addition, in series [2], the Tm was determined as 34.6 °C.
As for GTAGACGAAAGTCTAC ((((((....)))))), the folding enthalpy in series [1] is -35.9 kcal/mol. Besides, in series [2], the Tm came out at 62 °C.
On the same counts, the results for GTAGACGCGAAAGCGTAC (((..(((....)))))) are -8.63 kcal/mol and 36.9 °C.
For GTAGACGGAAACGTTTGC (.(.(((....))).).) the same measures were -16.7 kcal/mol and 29.6 °C.
For GTAGAGCCGAAAGGCTAC (((..(((....)))))), in series [1], the folding enthalpy is -10.5 kcal/mol. Moreover, the Tm in series [2] was 34.6 °C.
For GTAGAGGGAAACCTCTAC (((((((....))))))) the same measures were -54.2 kcal/mol and 55.8 °C.
For GTAGATGAAAATCTAC ((((((....)))))) the same measures were -29.2 kcal/mol and 48.6 °C.
GTAGATGGAAACATCTAC (((((((....))))))): the folding enthalpy in series [1] is -41.3 kcal/mol. The Tm in series [2] worked out at 55.5 °C.
On the same counts, the results for GTAGCAGGAAACCGCTAC (((((.(....).))))) are -32.4 kcal/mol and 48.5 °C.
For GTAGCAGGAAACTGCCAC ((.((((....)))).)) the same measures were -14.3 kcal/mol and 36.7 °C.
On the same counts, the results for GTAGCCCCGAAAGGGTAC (((..(((....)))))) are -13.1 kcal/mol and 39.1 °C.
As for GTAGCCCGAAAGGGGTAC (((.(((....))).))), the folding enthalpy in series [1] is -32 kcal/mol. Moreover, in series [2], the Tm worked out at 68.5 °C.
On the same counts, the results for GTAGCCCGAAAGGGTTAC (((.(((....))).))) are -25.4 kcal/mol and 60.2 °C.
On the same counts, the results for GTAGCCGAAAGGCAATAC ((((((....)))..))) are -9.85 kcal/mol and 31.2 °C.
For GTAGCCGAAAGGCCGTAC ((((((....)))..))) the same measures were -7.15 kcal/mol and 26.7 °C.
GTAGCCGAAAGGCGGTAC ((((((....)))..))): the folding enthalpy in series [1] is -9.4 kcal/mol. The Tm in series [2] came to 41.2 °C.
For GTAGCGCGAAAGCGGTAC (((.(((....))).))) the same measures were -25.3 kcal/mol and 68.8 °C.
On the same counts, the results for GTAGCGGGAAACCGCTGC (.(((((....))))).) are -17.3 kcal/mol and 59.7 °C.
For GTAGCGGGAAACCGTTGC (.(.(((....))).).) the same measures were -19.2 kcal/mol and 35.3 °C.
With GTAGCGGGAAACTGCTAC (((((.(....).))))), the folding enthalpy in series [1] is -37.1 kcal/mol. Further, the Tm in series [2] came to 53.6 °C.
For GTAGCGTCGAAAGACTAC (((..(((....)))))) the same measures were -9.24 kcal/mol and 24.7 °C.
For GTAGCTCGAAAGAGATAC (((.(((....))).))) the same measures were -43.5 kcal/mol and 54.9 °C.
Regarding GTAGCTGAAAAGCTAC ((((((....)))))), the folding enthalpy in series [1] was -37.9 kcal/mol. Besides, the Tm in series [2] was found to be 60 °C.
For GTAGCTGGAAACAGTTAC (((.(((....))).))) the same measures were -32.8 kcal/mol and 42.8 °C.
For GTAGCTGGAAACAGTTGC (.(.(((....))).).) the same measures were -14.5 kcal/mol and 30.8 °C.
On the same counts, the results for GTAGCTGGAAACGGCTAC (((((.(....).))))) are -40.8 kcal/mol and 52.5 °C.
As for GTAGGACCGAAAGGTTAC (((..(((....)))))), the folding enthalpy in series [1] is -12.7 kcal/mol. In addition, the Tm in series [2] was 28.5 °C.
On the same counts, the results for GTAGGACGAAAGTCGTAC (((.(((....))).))) are -35.6 kcal/mol and 53.2 °C.
With GTAGGACGAAAGTCTTAC (((.(((....))).))), in series [1], the folding enthalpy is -26.2 kcal/mol. Moreover, in series [2], the Tm stood at 47.7 °C.
For GTAGGAGGAAACTCCCAC ((.((((....)))).)) the same measures were -16.4 kcal/mol and 30.9 °C.
With GTAGGCGAAAGCCCCTAC ((((((....)))..))), the folding enthalpy in series [1] was -7.29 kcal/mol. Also, the Tm in series [2] was found to be 23.7 °C.
On the same counts, the results for GTAGGCGAAAGCCCTAC ((((((....))).))) are -14.8 kcal/mol and 47.7 °C.
On the same counts, the results for GTAGGCGAAAGCCGTTAC ((((((....)))..))) are -8.81 kcal/mol and 39.8 °C.
Regarding GTAGGCGAAAGCCTTAC ((((((....))).))), the folding enthalpy in series [1] is -9.64 kcal/mol. For the same sequence, the Tm in series [2] was 44.9 °C.
For GTAGGCGGAAACGCTTGC (.(.(((....))).).) the same measures were -11.6 kcal/mol and 30.3 °C.
For GTAGGGGGAAACCCCTAC (((((((....))))))) the same measures were -37.4 kcal/mol and 61.9 °C.
As for GTAGGTCCGAAAGGATAC (((..(((....)))))), the folding enthalpy in series [1] is -12.1 kcal/mol. For the same sequence, the Tm in series [2] was 28.8 °C.
With GTAGGTCGAAAGACTAC (((.(((....)))))), the folding enthalpy in series [1] is -17.6 kcal/mol. In addition, the Tm in series [2] was determined as 43.3 °C.
With GTAGGTCGAAAGACTTAC (((.(((....))).))), in series [1], the folding enthalpy is -27.3 kcal/mol. In addition, the Tm in series [2] was 47.9 °C.
For GTAGTAGCGAAAGCTTAC (((..(((....)))))) the same measures were -11.3 kcal/mol and 30.5 °C.
For GTAGTAGGAAACTACCAC ((.((((....)))).)) the same measures were -17.2 kcal/mol and 32.2 °C.
For GTAGTCACGAAAGTGTAC (((..(((....)))))) the same measures were -12 kcal/mol and 30.5 °C.
Turning to GTAGTCCGAAAGGATTAC (((.(((....))).))), the folding enthalpy in series [1] is -34.5 kcal/mol. For the same sequence, the Tm in series [2] is 49.4 °C.
GTAGTCGAAAGACATTAC ((((((....)))..))): the folding enthalpy in series [1] is -9.35 kcal/mol. Besides, the Tm in series [2] stood at 23.5 °C.
On the same counts, the results for GTAGTCGAAAGACTATAC ((((((....)))..))) are -13.2 kcal/mol and 42 °C.
On the same counts, the results for GTAGTCGGAAACGACTGC (.(((((....))))).) are -29 kcal/mol and 53.7 °C.
On the same counts, the results for GTAGTGACGAAAGTCTAC (((..(((....)))))) are -15.9 kcal/mol and 29.7 °C.
GTAGTGCGAAAGCATTAC (((.(((....))).))): the folding enthalpy in series [1] was -25.6 kcal/mol. The Tm in series [2] worked out at 51 °C.
As to GTAGTGGAAACACTAC ((((((....)))))), the folding enthalpy in series [1] is -45.9 kcal/mol. Also, the Tm in series [2] is 53.4 °C.
For GTAGTGGGAAACCATTAC (((.(((....))).))) the same measures were -32 kcal/mol and 38.1 °C.
On the same counts, the results for GTAGTGGGAAACCGCTAC ((((.((....)).)))) are -48.7 kcal/mol and 51.5 °C.
For GTAGTTACGAAAGTATAC (((..(((....)))))) the same measures were -10.3 kcal/mol and 23.9 °C.
As for GTAGTTCGAAAGAAATAC (((.(((....))).))), the folding enthalpy in series [1] was -29.2 kcal/mol. Further, the Tm in series [2] worked out at 42.2 °C.
For GTAGTTCGAAAGAATTAC (((.(((....))).))) the same measures were -26.8 kcal/mol and 42.4 °C.
For GTATAAGAAATTATAC ((((((....)))))) the same measures were -14.5 kcal/mol and 29.6 °C.
For GTATAAGCGAAAGCTTAC (((..(((....)))))) the same measures were -9.03 kcal/mol and 33.8 °C.
Consider GTATAAGGAAACTTATAC (((((((....))))))), for which the folding enthalpy in series [1] was -30.9 kcal/mol. Further, in series [2], the Tm worked out at 46 °C.
GTATACCCGAAAGGGTAC (((..(((....)))))): the folding enthalpy in series [1] is -8.81 kcal/mol. Moreover, the Tm in series [2] was 32.4 °C.
